CHO parental Ca = ATP-evoked calcium signal inhibitors, parental CHO, primary screen, counter-screen for OX1R antagonist project, cell-based, fluorescence, Fluo-8 calcium dye; parental CHO-K1, ATP-induced calcium, Fluo-8 fluorescence; inhibition, % at 5.6 µM; 330,000 compounds, 0.63% hits;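 active means inhibition above that plate's mean sample inhibition plus 3 SD, cut at about 26% in these data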;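 further: 0% = ATP-challenged DMSO wells and 100% = DMSO wells without ATP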
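Test system: untransfected parental CHO cell line. Compound: one dose, 5.6 µM nominal. Detection: intracellular calcium via Fluo-8 no-wash fluorescent dye. Measure: % inhibition. Benchmarks: ATP-challenged DMSO wells low, unchallenged DMSO wells high.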
TAAR1 ag = human TAAR1 agonists, primary screen, Fluo-8 calcium fluorescence, CHO RD-HGA16 cells; AID 624467, 2012; vehicle wells 0%, saturating PEA agonist 100%; activation, % at 3 µM; Trace amine-associated receptor 1 (Homo sapiens), Q96RJ0; 360,000 compounds, 0.99% hits;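 active means activation above the mean activation of all test compounds in the run plus 3 SD, cut at about 38% in these data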
Target sequence (Q96RJ0 whole entry, looked up): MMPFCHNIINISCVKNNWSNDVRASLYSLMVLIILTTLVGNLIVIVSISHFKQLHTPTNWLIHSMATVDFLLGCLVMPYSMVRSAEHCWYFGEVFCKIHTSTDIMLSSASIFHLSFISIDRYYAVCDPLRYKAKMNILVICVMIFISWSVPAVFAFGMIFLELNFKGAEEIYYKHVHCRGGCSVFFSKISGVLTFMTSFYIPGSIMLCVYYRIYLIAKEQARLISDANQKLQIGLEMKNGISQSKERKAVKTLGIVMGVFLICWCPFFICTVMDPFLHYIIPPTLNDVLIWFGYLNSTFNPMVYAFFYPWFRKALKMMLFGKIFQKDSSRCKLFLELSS
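System: CHO-derived RD-HGA16 cells with stable Gα16 and human TAAR1 / Times: 17-24 h plating, Fluo-8 75 min 37 °C, 30 min RT / Technique: calcium-sensitive Fluo-8 signal, excitation 470-495, emission 515-575 nm / Measure: % activation relative to PEA EC100 response / Benchmarks: DMSO and PEA EC100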
TAAR1 antag = human TAAR1 antagonists, primary screen, Fluo-8 calcium fluorescence, CHO RD-HGA16 cells. Trace amine-associated receptor 1 (Homo sapiens), Q96RJ0. antagonist. AID 624466, 2012. inhibition, % at 3 µM. 360,000 compounds, 1.5% hits;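 active means inhibition above a per-plate cutoff, the mean inhibition of test compounds on that plate plus 3 SD, cut at about 49% in these data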;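 further: 0% = DMSO plus EC80 beta-PEA response and 100% = DMSO alone without agonist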
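Assay system: RD-HGA16 CHO cells with stable hTAAR1 and Gα16 / Reagent: EC80 β-phenethylamine stimulus / Doses: 3 µM, single point / Timing: dye loading 75 min at 37 °C, then 30 min room temperature / Measured by: Fluo-8 intracellular calcium dye fluorescence, real-time kinetic reads / Controls: vehicle wells and EC80 agonist wells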
OX1R antag-1 = antagonists of human orexin 1 receptor (OX1R) | OX1R-expressing cells, FRET antagonist read-out | inhibition, % at 6.6 µM | 330,000 compounds, 1.8% hits | AID 485270, 2010; in the data active means inhibition mostly above about 38%, no sharp cut-off; inactive means mostly below about 40%;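 further: 0% = agonist challenge alone and 100% = reference antagonist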
Target sequence (O43613 whole entry, looked up): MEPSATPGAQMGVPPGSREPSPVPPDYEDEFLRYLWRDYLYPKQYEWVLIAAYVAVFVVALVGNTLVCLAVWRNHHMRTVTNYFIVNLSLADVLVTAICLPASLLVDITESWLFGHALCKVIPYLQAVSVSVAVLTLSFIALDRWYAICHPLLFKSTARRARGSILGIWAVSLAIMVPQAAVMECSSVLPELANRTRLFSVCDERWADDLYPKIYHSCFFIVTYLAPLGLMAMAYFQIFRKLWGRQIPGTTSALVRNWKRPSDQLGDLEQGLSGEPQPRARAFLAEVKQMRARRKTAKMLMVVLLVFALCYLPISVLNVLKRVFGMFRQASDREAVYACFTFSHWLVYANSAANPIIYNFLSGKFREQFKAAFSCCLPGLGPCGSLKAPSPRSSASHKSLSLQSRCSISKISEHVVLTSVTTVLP
OX1R antag-2 = OX1R (HCRTR1) antagonists, primary screen, fluorescence, CHO/OX1R cells, Fluo-8 calcium, orexin A | Orexin/Hypocretin receptor type 1 (Homo sapiens), O43613 | Fluo-8 calcium fluorescence | inhibition, % at 5 µM | 330,000 compounds, 0.43% hits | AID 434989, 2010;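 active means inhibition above its plate's threshold, mean inhibition of all tested compounds on the plate plus 3 SD, cut at about 37% in these data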;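 further: 0% = orexin A challenge wells and 100% = SB-334867-A antagonist wells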
TAAR1 ag conf = human TAAR1 agonists, retest of hits, confirmation, Fluo-8 calcium fluorescence, CHO RD-HGA16 cells. shares compounds with TAAR1 ag. 2,400 compounds, 82% hits. activation, % at 3 µM. scaled: DMSO 0%, maximal phenethylamine 100%. AID 651783, 2012;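 active means activation above a cutoff set at the run's mean compound activation plus 3 SD, cut at about 39% in these data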
Ga16 nonsel ag = nonselective calcium mobilization agonists, CHO-Ga16 cells, counter-screen for hTAAR1 agonist project, cell-based, fluorescence, CHO-Ga16 parental line | shares compounds with TAAR1 ag | Fluo-8 calcium fluorescence; normalized to maximal ATP response, DMSO zero | activation, % at 3 µM | 2,400 compounds, 50% hits;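 active means activation above the run cutoff, the mean activation over all tested wells plus 3 SD, cut at about 12% in these data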;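 further: 0% = DMSO wells and 100% = maximal ATP response on the peak over basal ratio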
TAAR1 desens = TAAR1 desensitization by agonist hits, confirmation, counter-screen for TAAR1 agonist project, cell-based, fluorescence, tachyphylaxis; AID 651951, 2012; CHO RD-HGA16 hTAAR1, Fluo-8 calcium, beta-PEA response inhibition; 2,400 compounds, 46% hits; shares compounds with TAAR1 ag; inhibition, % at 3 µM;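 active means inhibition above the run cutoff, the mean inhibition of all test compounds plus 3 SD, cut at about 49% in these data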;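 further: beta-PEA stimulus applied at its EC80; loss of beta-PEA calcium signal after compound pretreatment read as receptor desensitization; 0% = DMSO with beta-PEA at EC80 and 100% = DMSO alone without agonist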
Ga16 antag count = inhibition of ATP-evoked calcium response in CHO-Ga16 cells, counter-screen for TAAR1 agonist project, cell-based, fluorescence; shares compounds with TAAR1 ag; CHO-Ga16 ATP-induced calcium, Fluo-8 fluorescence; inhibition, % at 3 µM; 2,400 compounds, 39% hits; AID 651952, 2012;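 active means inhibition above the plate's mean compound inhibition plus 3 SD, computed per plate, cut at about 22% in these data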;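 further: 0% = EC80 ATP with DMSO and 100% = DMSO wells without ATP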
Starred values were filed as active, the others as inactive; . = not tested or not shown; ! = not confirmed by another sample. Shown are actives, neighbours in structure and some others; about 3.9% of the full set was active somewhere.

SMILES | CHO parental Ca | TAAR1 ag | TAAR1 antag | OX1R antag-1 | OX1R antag-2 | TAAR1 ag conf | Ga16 nonsel ag | TAAR1 desens | Ga16 antag count
COc1cc(OC)cc(C(=O)Nc2cccc(NC(C)=O)c2)c1 | -14 | 3 | 0 | 13 | -6 | . | . | . | .
O=C(NCc1ccco1)c1cc([N+](=O)[O-])ccc1Cl | -10 | 1 | -25 | 64 | -19 | . | . | . | .
CCCC1(c2ccccc2)NC(=O)N(CC(=O)c2[nH]c(C)c(C(=O)OCC)c2C)C1=O (stereo unspecified) | -13 | 78* | 43 | -15 | 5 | 52* | 16* | 55* | 29*
O=C(Oc1cccnc1)c1ccc([N+](=O)[O-])cc1Cl | 3 | 0 | -7 | 18 | 1 | . | . | . | .
NNc1nc(Nc2ccccc2)nc(N2CCCCC2)n1 | -40 | 45* | 16 | 8 | -33 | 66* | 2 | 41 | 5
CC(=O)Nc1ccc(NC(=O)Nc2ccccc2)cc1 | 5 | . | . | -8 | 2 | . | 6 | . | 13
CN1CCN(C(=O)C[C@@H]2CC[C@@H]3[C@H](COC[C@@H](O)CN3Cc3cccc(Cl)c3)O2)CC1 | . | 1 | -34 | . | . | . | . | . | .
NC(=NCCc1ccccc1)NC(=O)c1cc(Cl)ccc1O | -9 | 90* | 77* | 17 | 7 | 91* | 4 | 94* | 23*
CN(CCc1ccccc1)c1cc2c(c3c1ccn3C)C1CCC2O1 (stereo unspecified) | . | 78* | 69* | . | . | 94* | 2 | 78* | 5
O=C(Nc1cccnc1)c1ccc(Cl)c(Cl)c1 | -5 | 47* | 10 | -9 | 2 | 41* | 42* | 15 | 12
COc1ccc(CCNC(=O)CC2(CC3=NS(=O)(=O)c4ccccc4N3)CCCC2)cc1OC | -12 | 2 | 3 | 11 | -27 | . | . | . | .
COc1cc(C=NN=c2sc3ccccc3n2C)ccc1OCCO | . | 7 | 9 | . | . | . | . | . | .
Cn1c(N)c(C(=O)CSc2nc3ccccc3c(=O)n2CCCN2CCOCC2)c(=O)n(C)c1=O | -6 | 4 | -6 | 8 | -28 | . | . | . | .
O=C(O)c1ccc(N/N=C/C=C/c2ccccc2)cc1 | -9 | 57* | 4 | 3 | -8 | 30 | 12* | 16 | 17
CCCCCCCCN1C(=O)[C@H](CC(=O)NCCC(C)C)C[C@@]2(C(=O)OC)CCCCC=C12 | . | -2 | -13 | . | . | . | . | . | .
CCc1ccc(C)[n+](CC(=O)c2cccs2)c1 | -13 | 0 | -8 | 11 | 4 | . | . | . | .
COc1cc(CNCCc2ccccc2)cc(Br)c1OCC(=O)Nc1ccccc1C | -13 | 88* | 59* | 8 | -11 | 92* | 21* | 76* | 34*
COc1ccc2oc(C(=O)OC(C)C(=O)NCc3ccccc3)c(C)c2c1 (stereo unspecified) | -35 | 0 | -2 | 6 | -33 | . | . | . | .
NC(COCc1ccccc1)c1csc(Nc2ccc(C(F)(F)F)cn2)n1 (stereo unspecified) | . | 36 | 3 | . | . | . | . | . | .
c1ccc(CCN2CN=C(Nc3nc4ccccc4s3)NC2)cc1 | -56 | 79* | 51* | 10 | -33 | 40* | 0 | 11 | 3
Cc1ccc(C(=O)NCC2CCCN2S(=O)(=O)c2ccc(C)cc2)cc1 (stereo unspecified) | -22 | 1 | 7 | 24 | -2 | . | . | . | .
CC1(C(=O)NCc2cccc3ccccc23)CCN1Cc1cccc2c1OCO2 (stereo unspecified) | . | -3 | -18 | . | . | . | . | . | .
CCSC1=NCCN1C(=O)c1ccc(S(=O)(=O)N(C)C)cc1 | -8 | 4 | -6 | 11 | -8 | . | . | . | .
Cc1cc(C)c2c(=O)n(CC(=O)NC3CCCC3)sc2n1 | 4 | 57* | 48 | 1 | 8 | 62* | 34* | 59* | 39*
Cc1ccc(OCc2cc(C(=O)N3CCC(Oc4cccnc4)CC3)no2)cc1C | 12 | 3 | 19 | 28 | 24 | . | . | . | .
SMILES | CHO parental Ca | TAAR1 ag | TAAR1 antag | OX1R antag-1 | OX1R antag-2 | TAAR1 ag conf | Ga16 nonsel ag | TAAR1 desens | Ga16 antag count
COc1cc(OC)c2c(-c3ccccc3)cc(=O)oc2c1C(CCN1CCCCC1)c1ccc2c(c1)OCO2 (stereo unspecified) | -11 | 43* | 13 | 2 | -30 | 45* | 12* | 20 | 16
COc1ccc(C(=O)OCC(=O)NC(=O)NC2CCCC2)cc1[N+](=O)[O-] | -6 | 3 | 4 | 7 | -10 | . | . | . | .
CCOC1=C2[C@@H](CN(S(=O)(=O)c3ccc(C)cc3)[C@H]2c2cccc3ccccc23)[C@H]2C(=O)N(C3CCCCC3)C(=O)[C@H]2C1 | . | -1 | -32 | . | . | . | . | . | .
OC(c1ccccc1)(c1ccccc1)C1CCN(CCCOc2cccc(Cl)c2)CC1 | . | 39* | 50* | . | . | 42* | 27* | 48 | 49*
CN(C)CCC1(C2=CCCC2)CC/C(=C/c2ccc(Cl)cc2)C1=O (stereo unspecified) | . | 16 | -6 | . | . | . | . | . | .
Cn1nc(C(C)(C)C)cc1C(=O)N1CCCC(c2cc(C(=O)Nc3ccccc3Cl)no2)C1 (stereo unspecified) | . | 1 | 34 | . | . | . | . | . | .
N#Cc1nc(-c2cccs2)oc1NCCc1ccccc1 | -12 | 51* | 3 | 16 | -13 | 49* | 3 | 25 | 17
O=C(Nc1ncc([N+](=O)[O-])s1)C1CC(=O)N(c2ccc(F)cc2)C1 (stereo unspecified) | 16 | 15 | 14 | 26 | -17 | . | . | . | .
Oc1ccc(CN2CCc3ccccc3C2)c2cccnc12 | -13 | 81* | 62* | 5 | -15 | 77* | 0 | 24 | 6
Cc1ccc(CCNC(=O)c2coc3nc4ccccc4nc23)cc1 | -14 | 70* | 8 | 30 | -19 | 27 | 3 | 16 | 23*
CCOc1ccc(NS(=O)(=O)c2ccc(C(=O)NCC(c3ccco3)N3CCCCC3)cc2)cc1 (stereo unspecified) | . | 84* | 31 | . | . | 91* | 41* | 54* | 38*
CCCOc1ccc(C(=O)NNC(=S)NC(=O)c2cc(-c3ccc(Cl)cc3)nc3ccccc23)cc1 | 12 | 62* | 85* | 29 | 12 | 105* | 78* | 103* | 94*

Screening results deposited in PubChem BioAssay by The Scripps Research Institute Molecular Screening Center.
